The values that follow come from ChEMBL document CHEMBL1132283, “Further studies on the Dmt-Tic pharmacophore: hydrophobic substituents at the C-terminus endow delta antagonists to manifest mu agonism or mu antagonism” (J Med Chem, 1999).

Where a SMILES comes first, the peptide text is derived from it. [ ]: non-standard residue; d: D form. The star is where a group is joined. Dmt = Cc1cc(O)cc(C)c1C[C@H](N)C(=O)O; Tic = O=C(O)[C@@H]1Cc2ccccc2CN1; NHtBu = CC(C)(C)N*; NHNH2 = NN*

Test [1] is filed under the species Mus musculus. As to the kind of experiment: Antagonistic functional bioactivity against delta-receptor from mouse vas deferens(MVD). The settings on record: for Kb: read-out: pA2 (converted).
The target in test [2] is T1, Opioid receptors; mu & delta (Rattus norvegicus) (UniProt P33533+P33535). As to the kind of experiment: Antagonistic activity ratio (Ki of mu receptors compared to Ki of delta receptors). It is filed as functional.
T1 sequence (P33533 whole entry, looked up): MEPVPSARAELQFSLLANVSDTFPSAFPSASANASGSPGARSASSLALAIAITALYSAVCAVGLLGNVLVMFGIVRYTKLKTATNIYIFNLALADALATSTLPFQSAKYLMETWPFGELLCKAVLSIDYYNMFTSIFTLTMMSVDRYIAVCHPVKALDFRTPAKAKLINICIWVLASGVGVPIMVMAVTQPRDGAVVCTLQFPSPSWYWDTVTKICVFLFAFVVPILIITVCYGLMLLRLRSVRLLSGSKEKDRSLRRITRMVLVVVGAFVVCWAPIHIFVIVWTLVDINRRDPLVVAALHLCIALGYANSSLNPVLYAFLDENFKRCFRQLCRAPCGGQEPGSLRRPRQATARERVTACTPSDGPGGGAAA
T1 sequence (P33535 whole entry, looked up): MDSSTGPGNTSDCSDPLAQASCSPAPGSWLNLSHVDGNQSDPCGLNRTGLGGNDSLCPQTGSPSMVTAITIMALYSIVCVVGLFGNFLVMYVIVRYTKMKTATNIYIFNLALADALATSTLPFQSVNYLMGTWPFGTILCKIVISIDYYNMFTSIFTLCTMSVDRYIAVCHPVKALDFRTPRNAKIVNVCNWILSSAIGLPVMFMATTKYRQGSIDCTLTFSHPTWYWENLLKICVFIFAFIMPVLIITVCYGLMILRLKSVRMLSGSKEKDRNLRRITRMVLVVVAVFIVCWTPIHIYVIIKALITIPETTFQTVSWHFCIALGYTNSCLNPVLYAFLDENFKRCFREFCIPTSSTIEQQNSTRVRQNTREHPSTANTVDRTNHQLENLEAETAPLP
The species entered for test [3] is Cavia porcellus. As to the kind of experiment: Antagonistic functional bioactivity against […]-receptor from guinea pig ileum(GPI).
Test [4] addresses T1, Opioid receptors; mu & delta (Rattus norvegicus). As to the kind of experiment: Agonist activity ratio (Ki of mu receptors compared to Ki of delta receptors). It is filed as functional.
For test [5], the target named is T2, Delta-type opioid receptor (Rattus norvegicus, UniProt P33533). As to the kind of experiment: Binding affinity at Opioid receptor delta 1 from rat brain synaptosomal preparations by H-Dmt-Tic-OH displacement.
T2 sequence (P33533 whole entry): as the sequence (P33533 whole entry, looked up) above
Test [6] deals with T2, Delta-type opioid receptor. Put plainly: Binding affinity at Opioid receptor delta 1 from rat brain synaptosomal preparations by [3H]N,N-(Me)2-Dmt-Tic-OH displacement. An outline of the steps:
(§1)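 Nonspecific binding was set with 2 μM unlabeled peptide, followed by GF/C filtration. Duplicates at 5–9 doses, ≥3 preparations; Ki by Cheng–Prusoff, mean ± SEM.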

In the next test the target is Mu-type opioid receptor (Rattus norvegicus, UniProt P33535). As to the kind of experiment: Binding affinity at Opioid receptor mu 1 from rat brain synaptosomal preparations by [3H]DAGO displacement. An outline of the steps: as §1
Sequence of Mu-type opioid receptor (P33535 whole entry): as the sequence (P33535 whole entry, looked up) above
The species entered for test [7] is Mus musculus. Put plainly: Antagonistic functional bioactivity against delta-receptor from mouse vas deferens(MVD). The note with it: for Kb: read-out: pA2 (converted).
The species entered for test [8] is Cavia porcellus. Put plainly: Antagonistic functional bioactivity against […]-receptor from guinea pig ileum(GPI). The note with it: for Kb: read-out: pA2 (converted).

For orientation: EC50 means the concentration at which the effect is half-maximal. Low readings indicate greater potency, high ones weaker potency. On to `Cc1cc(O)cc(C)c1C[C@@H](C(=O)N1Cc2ccccc2C[C@H]1C(=O)O)n1cccc1`, for which, in the test filed under Mus musculus [1], the Ke is given as 408 nM and the Kb was 407 nM. For the same compound, the Ratio in [2] was 562. Besides, in the test listed under Cavia porcellus [3], the EC50 is > 10000 nM. Moreover, in test [4], the Ratio amounted to 338.

Broadly, the Ki is the equilibrium dissociation constant of an inhibitor or competing ligand from its target. A high value points to lower affinity. In the case of `Cc1cc(O)cc(C)c1C[C@@H](C(=O)N1Cc2ccccc2C[C@@H]1C(=O)NC12C[C@H]3C[C@@H](C1)C[C@@H](C2)C3)N(C)C`, the Ki in test [5] is 120 nM; in test [6], 140 nM; on Mu-type opioid receptor, 50.5 nM. The Ratio came to 0.42 in test [2] and 0.36 in test [4]. Further, the Ke in the test listed under Mus musculus [7] is on record as 128 nM. For the same compound, the Kb in the test listed under Mus musculus [7] is 123 nM. For the same compound, a half-maximal effect in the test listed under Cavia porcellus [8] (EC50) was put at 4480 nM.

Consider `Cc1cc(O)cc(C)c1C[C@H](N)C(=O)N1Cc2ccccc2C[C@H]1C(=O)NC(C)(C)C` (H-[Dmt]-[Tic]-NHtBu), for which the Ratio in test [2] was found to be 6; in test [4] it was 14. The same compound gave a Ke in the test filed under Mus musculus [7] of 1.74 nM. In the test filed under Mus musculus [7], the Kb was 5.75 nM. The same compound came in with an EC50 in the test listed under Cavia porcellus [8] of 1040 nM.

`Cc1cc(O)cc(C)c1C[C@H](N)C(=O)N1Cc2ccccc2C[C@H]1C(=O)N[C@@H](C)C(=O)NC12C[C@H]3C[C@@H](C1)C[C@@H](C2)C3`: the Ki in test [5] was determined as 0.04 nM; in test [6] it was 0.073 nM; on Mu-type opioid receptor, 2.52 nM. The same compound had a Ke in the test listed under Mus musculus [7] of 0.51 nM. Also, in the test listed under Mus musculus [7], the Kb was 0.513 nM. The compound also displayed a concentration for a half-maximal effect (EC50) in the test filed under Cavia porcellus [8] of 1000 nM.

In the case of `Cc1cc(O)cc(C)c1C[C@@H](C(=O)N1Cc2ccccc2C[C@H]1C(=O)O)N1CCCC1`, in [2], the Ratio came to 573. Further, in the test listed under Mus musculus [7], the Ke is 121 nM and the Kb was 126 nM. Further, the EC50 in the test filed under Cavia porcellus [8] was > 10000 nM. The Ratio in test [4] came to 502.

For `Cc1cc(O)cc(C)c1C[C@H](N)C(=O)N1Cc2ccccc2C[C@H]1CC(=O)O`, in the test filed under Mus musculus [7], the Ke is given as 1.41 nM and the Kb was 1.58 nM. Further, the EC50 in the test filed under Cavia porcellus [8] is > 10000 nM.

Take `COC(=O)[C@H](C)NC(=O)[C@@H]1Cc2ccccc2CN1C(=O)[C@@H](N)Cc1c(C)cc(O)cc1C` (H-[Dmt]-[Tic]-Ala-OMe): the Ratio worked out at 83 in [2] and 48 in test [4].

Regarding `Cc1cc(O)cc(C)c1C[C@H](N)C(=O)N1Cc2ccccc2C[C@H]1C(=O)Nc1nn[nH]n1`, the Ke in the test filed under Mus musculus [1] is listed as 36.3 nM. The Kb in the test listed under Mus musculus [1] was 36.3 nM. Further, the Ratio in [2] came to 4; in test [4] it was 53. The same compound returned an EC50 in the test listed under Cavia porcellus [3] of 8200 nM.

With `Cc1cc(O)cc(C)c1C[C@@H](C(=O)N1Cc2ccccc2C[C@H]1C(=O)NC(C)(C)C)N(C)C`, in the test listed under Mus musculus [7], the Ke was determined as 14.1 nM and the Kb was 14.1 nM. Besides, in the test listed under Cavia porcellus [8], the EC50 was > 10000 nM, the Ke is 0.3 nM and the Kb was 302 nM.

`Cc1cc(O)cc(C)c1C[C@H](N)C(=O)N1Cc2ccccc2C[C@@H]1C(=O)NC12C[C@H]3C[C@@H](C1)C[C@@H](C2)C3`: the results for the Ki (in test [5]; in [6]; on Mu-type opioid receptor) were 70.3 nM, 24.5 nM and 0.26 nM, respectively. The Ratio is 0.004 in test [2] and 0.01 in test [4]. In the test filed under Mus musculus [7], the Ke is listed as >10000 nM. In the test listed under Cavia porcellus [8], this compound yielded an EC50 of 1680 nM.

As to `Cc1cc(O)cc(C)c1C[C@H](N)C(=O)N1Cc2ccccc2C[C@H]1C(=O)NC12C[C@H]3C[C@@H](C1)C[C@@H](C2)C3`, the inhibition constant Ki amounted to 1.01 nM in test [5], 0.26 nM in [6] and 0.76 nM at Mu-type opioid receptor. Besides, the Ratio in test [2] stood at 0.8; in test [4] it was 3. In addition, the EC50 was 870 nM in the test listed under Mus musculus [7] and 36 nM in the test filed under Cavia porcellus [8]. Moreover, the Ke in the test filed under Mus musculus [7] is recorded as >10000 nM.

`Cc1cc(O)cc(C)c1CC(CN)C(=O)N1Cc2ccccc2C[C@H]1C(=O)O` (stereo not given in full): the Ratio was determined as 4 in [2] and 155 in test [4].

In the case of `CNC(=O)[C@@H]1Cc2ccccc2CN1C(=O)[C@@H](N)Cc1c(C)cc(O)cc1C` (H-[Dmt]-[Tic]-NHMe), in the test filed under Mus musculus [7], the EC50 worked out at 21200 nM and the Ke was >10000 nM. In the test filed under Cavia porcellus [8], the concentration giving a half-maximal response (EC50) is > 10000 nM, the Ke is reported as 1.15 nM and the Kb is 1150 nM.

On to `Cc1cc(O)cc(C)c1C[C@@H](C(=O)N1Cc2ccccc2C[C@H]1C(=O)O)N1CCCCC1`, for which the Ratio in test [2] came to 2760; in [4], 1730. Besides, the Ke in the test listed under Mus musculus [7] stood at 49 nM. In addition, in the test listed under Mus musculus [7], the Kb is 49 nM. The EC50 in the test filed under Cavia porcellus [8] was > 10000 nM.

Turning to `Cc1cc(O)cc(C)c1C[C@H](N)C(=O)N1Cc2ccccc2C[C@H]1C(=O)NN` (H-[Dmt]-[Tic]-NHNH2), the Ratio in test [2] was determined as 2; in test [4] it was 86.

Consider `Cc1cc(O)cc(C)c1C[C@@H](C(=O)N1Cc2ccccc2C[C@H]1C(=O)NC12C[C@H]3C[C@@H](C1)C[C@@H](C2)C3)N(C)C`, for which the figures for the Ki (in test [5]; in test [6]; on Mu-type opioid receptor) were 0.12 nM, 0.16 nM and 1.12 nM, respectively. For the same compound, the Ratio was 9 in [2] and 7 in test [4]. The same compound gave a Ke in the test listed under Mus musculus [7] of 0.87 nM. Also, the Kb in the test listed under Mus musculus [7] is 0.871 nM. The compound also displayed an EC50 in the test listed under Cavia porcellus [8] of 16 nM.

In the case of `COC(=O)[C@@H]1Cc2ccccc2CN1C(=O)[C@@H](N)Cc1c(C)cc(O)cc1C` (H-[Dmt]-[Tic]-OMe), the Ratio in [2] was 0.8; in [4], 44.

For the compound `CNC(=O)[C@@H]1Cc2ccccc2CN1C(=O)[C@H](Cc1c(C)cc(O)cc1C)N(C)C`, the Ratio in test [2] stood at 1270; in test [4], 669. In addition, the results for the Ke in the test listed under Mus musculus [7] and in the test listed under Cavia porcellus [8] were 0.41 nM and 0.39 nM, respectively. Also, the Kb is 0.407 nM in the test filed under Mus musculus [7] and 389 nM in the test listed under Cavia porcellus [8]. Moreover, the concentration for a half-maximal effect (EC50) in the test listed under Cavia porcellus [8] is > 10000 nM.

`CNC(=O)[C@H](C)NC(=O)[C@@H]1Cc2ccccc2CN1C(=O)[C@@H](N)Cc1c(C)cc(O)cc1C` (H-[Dmt]-[Tic]-Ala-NHMe): the Ratio in [2] was 47; in test [4] it was 100. Moreover, the EC50 stood at 1290 nM in the test filed under Mus musculus [7] and 290 nM in the test listed under Cavia porcellus [8].

For `Cc1cc(O)cc(C)c1C[C@H](N)C(=O)N1Cc2ccccc2C[C@H]1C(=O)N[C@@H](C)C(=O)NC(C)(C)C` (H-[Dmt]-[Tic]-Ala-NHtBu), the Ratio was 48 in test [2] and 61 in test [4]. In the test filed under Mus musculus [7], this compound displayed a Ke of 0.69 nM. Further, the Kb in the test filed under Mus musculus [7] is 0.692 nM; in the test filed under Cavia porcellus [8] it was 174 nM. Also, the concentration giving a half-maximal response (EC50) in the test filed under Cavia porcellus [8] is > 10000 nM.
